# According to ChEMBL document CHEMBL3864174, “Scaffold-Hopping of Aurones: 2-Arylideneimidazo[1,2-a]pyridinones as Topoisomerase IIα-Inhibiting Anticancer Agents” (ACS Med Chem Lett, 2016):
# Calls of active or inactive are those of the source. The calls are words filed in the database; no cut-off is given here.
# Experiments:
# [1] = target: DNA topoisomerase 2-alpha (Homo sapiens) (UniProt P11388); experiment: Inhibition of human Topo2alpha-mediated kDNA decatenation at 100 uM after 30 mins by SDS-based agarose gel electrophoresis
# DNA topoisomerase 2-alpha (Homo sapiens), sequence (P11388 whole entry): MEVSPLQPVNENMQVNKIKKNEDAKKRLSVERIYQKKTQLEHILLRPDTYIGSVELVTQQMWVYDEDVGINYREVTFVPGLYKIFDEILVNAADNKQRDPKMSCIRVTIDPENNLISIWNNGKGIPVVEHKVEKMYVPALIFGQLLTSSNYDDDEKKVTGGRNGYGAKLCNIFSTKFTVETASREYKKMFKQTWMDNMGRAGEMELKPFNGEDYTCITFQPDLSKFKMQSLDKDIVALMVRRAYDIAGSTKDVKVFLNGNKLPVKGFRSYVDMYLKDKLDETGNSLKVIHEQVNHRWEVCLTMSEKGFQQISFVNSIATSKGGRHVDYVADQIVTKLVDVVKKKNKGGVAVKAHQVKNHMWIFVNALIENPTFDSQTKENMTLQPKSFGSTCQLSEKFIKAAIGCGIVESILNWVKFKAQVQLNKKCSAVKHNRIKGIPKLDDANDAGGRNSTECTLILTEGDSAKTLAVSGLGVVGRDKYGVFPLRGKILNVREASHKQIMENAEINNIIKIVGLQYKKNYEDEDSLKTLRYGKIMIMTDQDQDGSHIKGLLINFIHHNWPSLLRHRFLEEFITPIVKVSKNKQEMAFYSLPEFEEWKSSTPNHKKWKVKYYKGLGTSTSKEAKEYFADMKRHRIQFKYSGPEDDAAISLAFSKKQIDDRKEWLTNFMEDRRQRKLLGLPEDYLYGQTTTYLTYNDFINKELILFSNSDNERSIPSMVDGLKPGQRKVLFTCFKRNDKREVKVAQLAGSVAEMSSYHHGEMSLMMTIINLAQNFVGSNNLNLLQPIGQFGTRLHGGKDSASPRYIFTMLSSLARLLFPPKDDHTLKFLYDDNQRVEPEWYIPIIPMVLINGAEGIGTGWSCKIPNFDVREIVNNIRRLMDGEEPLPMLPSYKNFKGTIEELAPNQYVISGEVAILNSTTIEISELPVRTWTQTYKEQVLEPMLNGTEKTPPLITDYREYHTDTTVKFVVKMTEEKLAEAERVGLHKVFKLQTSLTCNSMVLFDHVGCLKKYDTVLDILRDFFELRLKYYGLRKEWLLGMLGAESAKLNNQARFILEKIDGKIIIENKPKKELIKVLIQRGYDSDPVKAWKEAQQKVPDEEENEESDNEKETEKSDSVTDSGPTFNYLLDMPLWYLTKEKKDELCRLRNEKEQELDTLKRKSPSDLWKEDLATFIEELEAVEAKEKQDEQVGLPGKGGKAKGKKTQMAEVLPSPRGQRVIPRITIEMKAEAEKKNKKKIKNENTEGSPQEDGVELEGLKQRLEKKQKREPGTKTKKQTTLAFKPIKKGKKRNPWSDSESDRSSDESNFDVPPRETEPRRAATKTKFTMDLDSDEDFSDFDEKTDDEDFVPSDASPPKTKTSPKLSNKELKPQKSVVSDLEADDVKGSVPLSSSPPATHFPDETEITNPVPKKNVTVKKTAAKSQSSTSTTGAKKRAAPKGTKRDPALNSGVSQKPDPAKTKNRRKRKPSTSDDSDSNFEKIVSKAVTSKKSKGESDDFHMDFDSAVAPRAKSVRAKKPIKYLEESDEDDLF
# [2] = target: DNA topoisomerase 2-alpha (Homo sapiens) (UniProt P11388); experiment: Poison activity at human Topo2alpha using pUC19 as substrate assessed as DNA cleavage-complex formation at 100 uM measured after 20 mins by ethidium bromide staining based SDS-agarose gel electrophoresis
# MCF7 [3] = experiment: Induction of apoptosis in human MCF7 cells assessed as increase in BAX expression at 75 nM after 48 hrs by Western blot analysis relative to control; type: functional
# [4] = Binding affinity to DNA (unknown origin) assessed as occurrence of hypochromism after 1 hr by UV-Vis spectrophotometric analysis
# Procedure, shortened: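 UV absorption of DNA near 260 nm, recorded with and without increasing compound concentrations; hypochromism was taken as the binding read-out.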
# [5] = target: Cyclin-dependent kinase 1 (Homo sapiens) (UniProt P06493); experiment: Inhibition of CDK1 phosphorylation at Thr-161 residue in human MCF7 cells at 50 nM after 48 hrs by Western blot analysis relative to control; type: cell-based
# Cyclin-dependent kinase 1 (Homo sapiens), sequence (P06493 whole entry, looked up): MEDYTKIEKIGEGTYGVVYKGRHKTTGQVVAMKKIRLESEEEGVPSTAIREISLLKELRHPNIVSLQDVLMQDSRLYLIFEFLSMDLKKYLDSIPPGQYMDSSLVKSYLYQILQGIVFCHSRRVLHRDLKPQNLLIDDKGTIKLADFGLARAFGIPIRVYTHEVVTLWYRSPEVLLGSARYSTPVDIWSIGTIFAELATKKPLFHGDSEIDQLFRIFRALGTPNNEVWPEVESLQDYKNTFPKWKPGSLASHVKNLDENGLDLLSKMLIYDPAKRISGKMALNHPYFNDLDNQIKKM
# Procedure, shortened: (§1)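 Western blot of MCF-7 lysates after treatment across a concentration series. Probes were CDK1, pCDK1 (Thr 161) and cleaved caspase 3 (17 kDa). Bands were quantified by densitometry as fold change versus untreated control, with at least three repeats.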
# [6] = (§2) Cytotoxicity against HEK293T cells assessed as cells growth inhibition after 48 hrs by MTT assay; type: functional, cell-based; settings: Homo sapiens, HEK-293T
# Procedure, shortened: (§3)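 MTT colorimetric assay. HEK-293T (kidney line) and VERO cells were tested, and the IC50 was taken as the concentration giving 50% growth inhibition.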
# HEK-293T [7] = experiment: as §2; type: functional, cell-based; settings: Homo sapiens; procedure, shortened: as §3
# [8] = Cytotoxicity against African green monkey Vero cells assessed as cells growth inhibition after 48 hrs by MTT assay; type: toxicity, cell-based, Chlorocebus sabaeus; procedure, shortened: as §3
# MCF7 [9] = experiment: Cytotoxicity against human MCF7 cells assessed as cells growth inhibition after 48 hrs by MTT assay; type: functional, cell-based
# [10] = Cytotoxicity against human MDA-MB-231 cells assessed as reduction in cell viability after 48 hrs by MTT assay; type: functional, cell-based; settings: MDA-MB-231, 48 h
# [11] = Cytotoxicity against human MDA-MB-468 cells assessed as reduction in cell viability after 48 hrs by MTT assay; type: functional, cell-based; settings: MDA-MB-468, 48 h
# [12] = (§4) Cytotoxicity against HEK293T cells assessed as reduction in colony formation after 48 hrs by crystal violet-staining based assay; type: functional; settings: Homo sapiens, HEK-293T, read-out: LC50 (the source's name)
# HEK-293T [13] = experiment: as §4; type: functional; settings: Homo sapiens
# [14] = Cytotoxicity against African green monkey Vero cells assessed as reduction in colony formation after 48 hrs by crystal violet-staining based assay; type: toxicity, cell-based; settings: chlorocebus sabaeus
# MCF7 [15] = experiment: Cytotoxicity against human MCF7 cells assessed as reduction in colony formation after 48 hrs by crystal violet-staining based assay; type: functional, cell-based
# MCF7 [16] = experiment: Induction of apoptosis in human MCF7 cells assessed as chromatin condensation up to 75 nM after 48 hrs by DAPI-nuclear staining based fluorescent microscopic analysis relative to control; type: functional, cell-based
# Procedure, shortened: (§5)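 MCF-7 cells exposed to increasing compound concentrations for 48 h before DAPI was added. Nuclei were scored for chromatin condensation and fragmentation, counted as apoptotic nuclei versus untreated cells.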
# MCF7 [17] = experiment: Induction of apoptosis in human MCF7 cells assessed as nuclear fragmentation up to 75 nM after 48 hrs by DAPI-nuclear staining based fluorescent microscopic analysis relative to control; type: functional, cell-based; procedure, shortened: as §5
# MCF7 [18] = experiment: Induction of apoptosis in human MCF7 cells assessed as increase in apoptotic nuclei at 75 nM after 48 hrs by DAPI-nuclear staining based fluorescent microscopic analysis relative to control; type: functional; procedure, shortened: as §5
# MCF7 [19] = experiment: Induction of apoptosis in human MCF7 cells assessed as increase in BAX expression at 50 nM after 48 hrs by Western blot analysis relative to control; type: functional
# MCF7 [20] = experiment: Induction of apoptosis in human MCF7 cells assessed as decrease in BCL-XL expression at 50 nM after 48 hrs by Western blot analysis relative to control; type: functional
# [21] = Downregulation of CDK1 expression in human MCF7 cells at 50 nM after 48 hrs by Western blot analysis relative to control; type: functional, cell-based; procedure, shortened: as §1
# [22] = Downregulation of p21 expression in human MCF7 cells at 50 nM after 48 hrs by Western blot analysis relative to control; type: functional, cell-based
# [23] = Downregulation of p53 expression in human MCF7 cells at 50 nM after 48 hrs by Western blot analysis relative to control; type: functional, cell-based
# MCF7 [24] = experiment: Induction of apoptosis in human MCF7 cells assessed as 19 kDa caspase-3 expression level at 50 nM after 48 hrs by Western blot analysis relative to control; type: functional
# MCF7 [25] = experiment: Induction of apoptosis in human MCF7 cells assessed as increase in 17 kDa caspase-3 expression at 50 nM after 48 hrs by Western blot analysis relative to control; type: functional; procedure, shortened: as §1
# MCF7 [26] = experiment: Induction of apoptosis in human MCF7 cells assessed as increase in caspase-3 expression at 50 to 75 nM after 48 hrs by TRITC/DAPI-staining based fluorescent microscopic analysis; type: functional, cell-based
# Procedure, shortened: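 Caspase 3 immunocytochemistry in MCF-7 cells after increasing compound concentrations. Signal was expressed as densitometric fold change versus untreated control, with at least three repeats.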
# MCF7 [27] = experiment: Antiinvasive activity in human MCF7 cells assessed as reduction in number of invaded colonies at 25 to 75 nM after 48 hrs by crystal violet-staining based colony counting; type: functional, cell-based
# Procedure, shortened: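 Matrigel invasion assay in MCF-7 cells exposed to rising compound concentrations; read-out is the number of invaded colonies versus an untreated control.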
# MCF7 [28] = experiment: Inhibition of topoisomerase in human MCF7 cell nuclear lysates assessed as reduction in relaxation of supercoiled plasmid DNA NFkB substrate at 10 to 75 nM after 30 mins by ethidium bromide-staining based agarose gel electrophoresis
# Procedure, shortened: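 Ex vivo topoisomerase assay using MCF-7 nuclear lysate with NFkB plasmid as substrate. Compound ranged from 10 nM to 75 nM, with lanes for plasmid alone and untreated lysate, and an etoposide lane at 45 µM.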
# [29] = Cell cycle arrest in human MCF7 cells assessed as accumulation at G2/M phase at 50 nM after 48 hrs by propidium iodide-staining based FACS analysis (reference value: 41 +/- 2.8 %); type: functional
# [30] = Cell cycle arrest in human MCF7 cells assessed as accumulation at subG1 phase at 100 nM after 48 hrs by propidium iodide-staining based FACS analysis (reference value: 0.8 +/- 0.1 %); type: functional
# [31] = Inhibition of tubulin polymerization in human MCF7 cells assessed as suppression of protein assembly after 15 mins by spectrophotometric analysis; type: cell-based
# MCF7 [32] = experiment: Inhibition of alpha tubulin in human MCF7 cells assessed as distortion in tubulin assembly at 50 to 75 uM by FITC/propidium iodide-staining based assay; type: cell-based
# Procedure, shortened: (§6)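 MCF-7 cells were immunostained for α-tubulin with FITC and counterstained with propidium iodide for nuclei. Merged images were inspected for assembly distortion and abnormal mitotic spindles.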
# MCF7 [33] = experiment: Inhibition of alpha tubulin in human MCF7 cells assessed as formation of abnormal mitotic spindle at 50 to 75 uM by FITC/propidium iodide-staining based assay; type: cell-based; procedure, shortened: as §6
# MCF7 [34] = experiment: Induction of apoptosis in human MCF7 cells assessed as decrease in BCL-XL expression at 75 nM after 48 hrs by Western blot analysis relative to control; type: functional
# [35] = Downregulation of CDK1 expression in human MCF7 cells at 75 nM after 48 hrs by Western blot analysis relative to control; type: functional, cell-based; procedure, shortened: as §1
# [36] = target: Cyclin-dependent kinase 1 (Homo sapiens) (UniProt P06493); experiment: Inhibition of CDK1 phosphorylation at Thr-161 residue in human MCF7 cells at 75 nM after 48 hrs by Western blot analysis relative to control; type: cell-based; procedure, shortened: as §1
# [37] = Downregulation of p21 expression in human MCF7 cells at 75 nM after 48 hrs by Western blot analysis relative to control; type: functional, cell-based
# [38] = Downregulation of p53 expression in human MCF7 cells at 75 nM after 48 hrs by Western blot analysis relative to control; type: functional, cell-based
# MCF7 [39] = experiment: Induction of apoptosis in human MCF7 cells assessed as 19 kDa caspase-3 expression level at 75 nM after 48 hrs by Western blot analysis relative to control; type: functional
# MCF7 [40] = experiment: Induction of apoptosis in human MCF7 cells assessed as increase in 17 kDa caspase-3 expression at 75 nM after 48 hrs by Western blot analysis relative to control; type: functional; procedure, shortened: as §1
structure (smiles),measurement,setting,value
COc1ccc(/C=C2\N=C3C=CC=CN3C2=O)cc1,inhibition,[1],Active
same,Activity,[2],Active
same,fold change (FC),MCF7 [3],2
same,Kb,[4],2e+06 M⁻¹
same,fold change (FC),[5],1.2
same,IC50,[6],60 nM
same,growth inhibition (GI),HEK-293T [7],Dose-dependent effect
same,IC50 at 48 h,"[8]; African green monkey (Chlorocebus sabaeus), Vero cells",1500 nM
same,growth inhibition (GI),"[8]; chlorocebus sabaeus, vero, 48 h",Dose-dependent effect
same,growth inhibition (GI),MCF7 [9],Dose-dependent effect
same,IC50,[10],64 nM
same,IC50,[11],60 nM
same,CC50,[12],60 nM
same,Activity,HEK-293T [13],Dose-dependent effect
same,CC50 at 48 h,"[14]; Vero cells, read-out: LC50",1500 nM
same,Activity,"[14]; vero, 48 h",Dose-dependent effect
same,Activity,MCF7 [15],Dose-dependent effect
same,Activity,MCF7 [16],Active
same,Activity,MCF7 [17],Active
same,fold change (FC),MCF7 [18],>6
same,fold change (FC),MCF7 [19],1.2
same,fold change (FC),MCF7 [20],0.9
same,fold change (FC),[21],0.9
same,fold change (FC),[22],1.4
same,fold change (FC),[23],1.4
same,fold change (FC),MCF7 [24],1.4
same,fold change (FC),MCF7 [25],1.6
same,Activity,MCF7 [26],Dose-dependent effect
same,Activity,MCF7 [27],Active
same,inhibition,MCF7 [28],Active
same,Activity,[29],80.1%
same,Activity,[30],20.2%
same,IC50,[31],54 nM
same,inhibition,MCF7 [32],Active
same,inhibition,MCF7 [33],Active
same,fold change (FC),MCF7 [34],0.2
same,fold change (FC),[35],0.2
same,fold change (FC),[36],2
same,fold change (FC),[37],2.5
same,fold change (FC),[38],2.5
same,fold change (FC),MCF7 [39],1.6
same,fold change (FC),MCF7 [40],2
